Article PMC2880618 (Bioconjugate chemistry, 2009)
Values joined by “and” are separate entries in the source; they are usually repeats but may differ in a detail not shown here. Identical values can stand only once.

Tests used:
[1] = molecular target: sigma-1 receptor (Cavia porcellus, UniProt Q60492); test: Sigma-1 receptor competitive binding assay; design: species or system guinea pig
Summary of the method: (§1)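 Sigma-1: guinea pig brain membranes with 3H-PENT. Sigma-2: rat liver membranes from Sprague-Dawley rats with 3H-DTG, plus 1 μM dextrallorphane to mask sigma-1 sites.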

[2] = molecular target: T1, sigma-2 receptor (Rattus norvegicus, UniProt Q5U3Y7); test: Sigma-2 receptor competitive binding assay
T1 sequence (Q5U3Y7 1-176): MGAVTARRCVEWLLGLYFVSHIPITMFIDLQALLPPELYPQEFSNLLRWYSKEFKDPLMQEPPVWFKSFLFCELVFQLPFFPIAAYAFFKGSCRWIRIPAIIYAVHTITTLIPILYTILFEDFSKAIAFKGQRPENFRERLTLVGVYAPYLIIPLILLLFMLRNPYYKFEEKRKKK
Summary of the method: as §1

[3] = test system: B16F1 melanoma cells; test: In vitro uptake assay in melanoma cells; assay type: cell-based, mouse; settings: 1×10^6 cells/tube, 60 min, room temperature, n=3 tubes
Summary of the method: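 B16F1 mouse melanoma cells grown in DMEM with 10% FBS at 37°C, 5% CO2. At 80–90% confluence they were trypsinized and resuspended in PBS pH 7.4. Aliquots of 1×10^5, 5×10^5, 8×10^5 and 1×10^6 cells in triplicate tubes got ~200 Kcpm radiotracer for 1 hr at 22°C. Tubes were centrifuged and pellets washed with PBS; wash and pellet were gamma-counted. Uptake = % of total added activity in pellet.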

[4] = Tissue distribution studies in normal ICR mice; assay type: in vivo; settings: tail vein, mean±SEM n=5
Summary of the method: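 Normal ICR mice (6–8 weeks) received ~15 μCi radiotracer in 100 μL saline by tail vein. At 30, 60, 120 and 180 min mice were euthanized; tissues removed, washed with PBS, weighed and gamma-counted with an injected-dose standard. Values expressed as %ID/g; group differences by unpaired Student's t-test, P<0.05.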

[5] = Lipophilicity, shake flask 1-octanol/PBS pH 7.4; assay type: physicochemical; settings: 1-octanol/phosphate-buffered saline
Summary of the method: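 Shake-flask partition: ~500 Kcpm radiotracer added to 1 mL 1-octanol plus 1 mL PBS pH 7.4, in triplicate. Tubes vortexed 3 min and layers allowed to separate. 100 μL aliquots of each phase counted for radioactivity; log P calculated from the counts.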

[6] = test system: B16F1 melanoma tumor xenograft; test: Tissue distribution studies in C57 mice bearing B16F1 tumor xenograft; assay type: in vivo; settings: for F-18 uptake in brain, Percent Injected Dose per gram Tissue / F-18 uptake in heart, Percent Injected Dose per gram Tissue / F-18 uptake in intestine, Percent Injected Dose per gram Tissue / F-18 uptake in kidneys, Percent Injected Dose per gram Tissue / F-18 uptake in liver, Percent Injected Dose per gram Tissue / F-18 uptake in lung, Percent Injected Dose per gram Tissue / F-18 uptake in muscle, Percent Injected Dose per gram Tissue / F-18 uptake in spleen, Percent Injected Dose per gram Tissue / F-18 uptake in the tumor / F-18 uptake in blood, Percent Injected Dose per gram Tissue / F-18 uptake in bone, Percent Injected Dose per gram Tissue: C57 mice bearing B16F1 melanoma tumor xenograft; for F-18 uptake in brain, Percent Injected Dose per gram Tissue / F-18 uptake in heart, Percent Injected Dose per gram Tissue / F-18 uptake in intestine, Percent Injected Dose per gram Tissue / F-18 uptake in kidneys, Percent Injected Dose per gram Tissue / F-18 uptake in liver, Percent Injected Dose per gram Tissue / F-18 uptake in lung, Percent Injected Dose per gram Tissue / F-18 uptake in muscle, Percent Injected Dose per gram Tissue / F-18 uptake in spleen, Percent Injected Dose per gram Tissue / F-18 uptake in blood, Percent Injected Dose per gram Tissue / F-18 uptake in bone, Percent Injected Dose per gram Tissue: tail vein, mean±SEM n=5; for F-18 uptake in the tumor: n=5
Summary of the method: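 C57 mice (6–8 weeks) inoculated in the right flank with ~5×10^6 B16F1 cells in 0.1 mL Matrigel:PBS (50:50). Studied once tumors exceeded 200 mm³. ~15 μCi radiotracer in 100 μL saline given by tail vein. Mice euthanized at 30, 60, 120 and 180 min; tissues washed, weighed and gamma-counted against an injected-dose standard. %ID/g ([…], n=5) and tumor-to-tissue ratios reported.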

[7] = C57 normal mice, cited from earlier work
[8] = C57 mice bearing B16F1 melanoma tumor, 180 min post-injection

Sequence of sigma-1 receptor (Q60492 whole entry): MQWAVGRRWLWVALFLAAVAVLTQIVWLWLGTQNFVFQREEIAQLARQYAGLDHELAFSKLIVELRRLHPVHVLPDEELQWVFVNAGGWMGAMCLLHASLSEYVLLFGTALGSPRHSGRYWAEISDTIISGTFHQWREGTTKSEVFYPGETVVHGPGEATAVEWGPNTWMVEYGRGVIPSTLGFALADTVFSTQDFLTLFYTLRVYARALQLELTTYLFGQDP

With `CCN(CC)CCNC(=O)c1ccc(F)cc1` [DAFBA, N-(2-diethylaminoethyl)-4-fluorobenzamide] the IC50 [1] was greater than 1000 nM and the IC50 [2] was greater than 1000 nM.

In the case of `CCN(CC)CCNC(=O)c1ccc([18F])cc1` [[^18F]-DAFBA, N-(2-diethylaminoethyl)-4-[^18F]fluorobenzamide], the “percent uptake by cells (percent of total added radioactivity)” value [3] is reported as 5.60±2.67%, the “F-18 uptake in blood, Percent Injected Dose per gram Tissue” value ([4]; 30 min post injection) is reported as 0.78 ± 0.07 %ID/g and the “F-18 uptake in bone, Percent Injected Dose per gram Tissue” value ([4]; 30 min post injection) is reported as 0.81 ± 0.19 %ID/g. The “F-18 uptake in brain, Percent Injected Dose per gram Tissue” value ([4]; 30 min post injection) was 2.16 ± 0.32 %ID/g, the “F-18 uptake in heart, Percent Injected Dose per gram Tissue” value ([4]; 30 min post injection) was 1.10 ± 0.14 %ID/g and the “F-18 uptake in kidneys, Percent Injected Dose per gram Tissue” value ([4]; 30 min post injection) was 4.13 ± 0.68 %ID/g. The “F-18 uptake in liver, Percent Injected Dose per gram Tissue” value ([4]; 30 min post injection) was 3.12 ± 0.62 %ID/g, the “F-18 uptake in lung, Percent Injected Dose per gram Tissue” value ([4]; 30 min post injection) was 1.75 ± 0.43 %ID/g and the “F-18 uptake in muscle, Percent Injected Dose per gram Tissue” value ([4]; 30 min post injection) was 0.88 ± 0.13 %ID/g. For the same compound, the “F-18 uptake in spleen, Percent Injected Dose per gram Tissue” value ([4]; 30 min post injection) was 2.35 ± 0.07 %ID/g, the “F-18 uptake in blood, Percent Injected Dose per gram Tissue” value ([4]; 60 min post injection) was 0.67 ± 0.05 %ID/g and the “F-18 uptake in brain, Percent Injected Dose per gram Tissue” value ([4]; 60 min post injection) was 1.54 ± 0.24 %ID/g. For the same compound, the “F-18 uptake in heart, Percent Injected Dose per gram Tissue” value ([4]; 60 min post injection) was 0.92 ± 0.10 %ID/g, the “F-18 uptake in intestine, Percent Injected Dose per gram Tissue” value ([4]; 60 min post injection) was 1.39 ± 0.54 %ID/g and the “F-18 uptake in liver, Percent Injected Dose per gram Tissue” value ([4]; 60 min post injection) was 3.61 ± 0.48 %ID/g. For the same compound, the “F-18 uptake in lung, Percent Injected Dose per gram Tissue” value ([4]; 60 min post injection) was 1.84 ± 0.41 %ID/g, the “F-18 uptake in muscle, Percent Injected Dose per gram Tissue” value ([4]; 60 min post injection) was 0.65 ± 0.11 %ID/g and the “F-18 uptake in spleen, Percent Injected Dose per gram Tissue” value ([4]; 60 min post injection) was 1.87 ± 0.46 %ID/g. For the same compound, the “F-18 uptake in brain, Percent Injected Dose per gram Tissue” value ([4]; 120 min post injection) was 0.52 ± 0.07 %ID/g, the “F-18 uptake in heart, Percent Injected Dose per gram Tissue” value ([4]; 120 min post injection) was 0.28 ± 0.05 %ID/g and the “F-18 uptake in intestine, Percent Injected Dose per gram Tissue” value ([4]; 120 min post injection) was 0.26 ± 0.26 %ID/g. For the same compound, the “F-18 uptake in kidneys, Percent Injected Dose per gram Tissue” value ([4]; 120 min post injection) was 1.58 ± 0.51 %ID/g, the “F-18 uptake in blood, Percent Injected Dose per gram Tissue” value ([4]; 180 min post injection) was 0.21 ± 0.03 %ID/g and the “F-18 uptake in bone, Percent Injected Dose per gram Tissue” value ([4]; 180 min post injection) was 0.24 ± 0.10 %ID/g. The “F-18 uptake in heart, Percent Injected Dose per gram Tissue” value ([4]; 180 min post injection) was 0.23 ± 0.03 %ID/g, the “F-18 uptake in intestine, Percent Injected Dose per gram Tissue” value ([4]; 180 min post injection) was 0.40 ± 0.11 %ID/g and the “F-18 uptake in kidneys, Percent Injected Dose per gram Tissue” value ([4]; 180 min post injection) was 1.34 ± 0.36 %ID/g. The “F-18 uptake in liver, Percent Injected Dose per gram Tissue” value ([4]; 180 min post injection) was 1.12 ± 0.20 %ID/g, the “F-18 uptake in lung, Percent Injected Dose per gram Tissue” value ([4]; 180 min post injection) was 0.49 ± 0.07 %ID/g and the “F-18 uptake in spleen, Percent Injected Dose per gram Tissue” value ([4]; 180 min post injection) was 0.53 ± 0.08 %ID/g. The logP [5] was 1.7, the “F-18 uptake in brain, Percent Injected Dose per gram Tissue” value ([6]; 30 min post injection) was 2.02 ± 0.35 %ID/g and the “F-18 uptake in heart, Percent Injected Dose per gram Tissue” value ([6]; 30 min post injection) was 1.25 ± 0.28 %ID/g. For the same compound, the “F-18 uptake in intestine, Percent Injected Dose per gram Tissue” value ([6]; 30 min post injection) was 1.94 ± 0.51 %ID/g, the “F-18 uptake in kidneys, Percent Injected Dose per gram Tissue” value ([6]; 30 min post injection) was 4.50 ± 1.33 %ID/g and the “F-18 uptake in liver, Percent Injected Dose per gram Tissue” value ([6]; 30 min post injection) was 3.27 ± 0.90 %ID/g. For the same compound, the “F-18 uptake in lung, Percent Injected Dose per gram Tissue” value ([6]; 30 min post injection) was 2.46 ± 1.27 %ID/g, the “F-18 uptake in muscle, Percent Injected Dose per gram Tissue” value ([6]; 30 min post injection) was 1.09 ± 0.18 %ID/g and the “F-18 uptake in spleen, Percent Injected Dose per gram Tissue” value ([6]; 30 min post injection) was 2.14 ± 0.41 %ID/g. The “F-18 uptake in the tumor” value ([6]; 60 min post injection) was 7.00±2.76 %ID/g, the “F-18 uptake in blood, Percent Injected Dose per gram Tissue” value ([6]; 60 min post injection) was 0.68 ± 0.21 %ID/g and the “F-18 uptake in bone, Percent Injected Dose per gram Tissue” value ([6]; 60 min post injection) was 0.90 ± 0.27 %ID/g. For the same compound, the “F-18 uptake in brain, Percent Injected Dose per gram Tissue” value ([6]; 60 min post injection) was 1.68 ± 0.43 %ID/g, the “F-18 uptake in heart, Percent Injected Dose per gram Tissue” value ([6]; 60 min post injection) was 1.27 ± 0.50 %ID/g and the “F-18 uptake in intestine, Percent Injected Dose per gram Tissue” value ([6]; 60 min post injection) was 1.98 ± 0.88 %ID/g. For the same compound, the “F-18 uptake in kidneys, Percent Injected Dose per gram Tissue” value ([6]; 60 min post injection) was 5.38 ± 1.86 %ID/g, the “F-18 uptake in liver, Percent Injected Dose per gram Tissue” value ([6]; 60 min post injection) was 5.01 ± 2.06 %ID/g and the “F-18 uptake in lung, Percent Injected Dose per gram Tissue” value ([6]; 60 min post injection) was 2.48 ± 1.27 %ID/g. For the same compound, the “F-18 uptake in muscle, Percent Injected Dose per gram Tissue” value ([6]; 60 min post injection) was 1.10 ± 0.38 %ID/g, the “F-18 uptake in spleen, Percent Injected Dose per gram Tissue” value ([6]; 60 min post injection) was 1.83 ± 0.54 %ID/g and the “F-18 uptake in the tumor” value ([6]; 120 min post injection) was 6.57±1.66 %ID/g. The “F-18 uptake in bone, Percent Injected Dose per gram Tissue” value ([6]; 120 min post injection) was 0.57 ± 0.32 %ID/g, the “F-18 uptake in brain, Percent Injected Dose per gram Tissue” value ([6]; 120 min post injection) was 0.64 ± 0.40 %ID/g and the “F-18 uptake in kidneys, Percent Injected Dose per gram Tissue” value ([6]; 120 min post injection) was 1.41 ± 0.11 %ID/g. For the same compound, the “F-18 uptake in liver, Percent Injected Dose per gram Tissue” value ([6]; 120 min post injection) was 2.35 ± 1.20 %ID/g, the “F-18 uptake in lung, Percent Injected Dose per gram Tissue” value ([6]; 120 min post injection) was 1.47 ± 0.47 %ID/g and the “F-18 uptake in muscle, Percent Injected Dose per gram Tissue” value ([6]; 120 min post injection) was 0.57 ± 0.54 %ID/g. The “F-18 uptake in spleen, Percent Injected Dose per gram Tissue” value ([6]; 120 min post injection) was 0.71 ± 0.37 %ID/g, the “F-18 uptake in blood, Percent Injected Dose per gram Tissue” value ([6]; 180 min post injection) was 0.13 ± 0.03 %ID/g and the “F-18 uptake in bone, Percent Injected Dose per gram Tissue” value ([6]; 180 min post injection) was 0.17 ± 0.05 %ID/g. The “F-18 uptake in brain, Percent Injected Dose per gram Tissue” value ([6]; 180 min post injection) was 0.29 ± 0.05 %ID/g, the “F-18 uptake in heart, Percent Injected Dose per gram Tissue” value ([6]; 180 min post injection) was 0.21 ± 0.04 %ID/g and the “F-18 uptake in kidneys, Percent Injected Dose per gram Tissue” value ([6]; 180 min post injection) was 0.83 ± 0.23 %ID/g. The “F-18 uptake in muscle, Percent Injected Dose per gram Tissue” value ([6]; 180 min post injection) was 0.17 ± 0.03 %ID/g, the “F-18 uptake in spleen, Percent Injected Dose per gram Tissue” value ([6]; 180 min post injection) was 0.44 ± 0.25 %ID/g and the “tumor to blood ratio” value ([6]; C57 mice bearing B16F1 melanoma tumor, 60 min post-injection) was 8.3±3. For the same compound, the “tumor to liver ratio” value [6, 8] was 6.33±1.9, the “tumor to lung ratio” value [6, 8] was 21.90±4.68 and > 20 and the “tumor to muscle ratio” value [6, 8] was 32.91±6.11 and > 20. For the same compound, the “tumor to spleen ratio” value [6, 8] was 14.90±6.47.

For `CCN(CC)CCNC(=O)c1ccc(OC)c(I)c1` [[^*I]IMBA, [^*I]N-(2-diethylaminoethyl) 3-iodo 4-methoxybenzamide], the “radioiodine uptake in blood” value ([7]; 60 min post injection) is given as 0.84±0.08 %ID/g, the “radioiodine uptake in liver” value ([7]; 60 min post injection) is given as 3.09±0.45 %ID/g and the “radioiodine uptake in lungs” value ([7]; 60 min post injection) is given as 1.06±0.23 %ID/g. For the same compound, the “radioiodine uptake in intestine” value [7] was 7.70±4.70 %ID/g and the “radioiodine uptake in the stomach” value [7] was 9.72±1.51 %ID/g.
